# Screens: PubChem BioAssay, several laboratories
# Hits are enriched below; roughly 1.4% of the tested compounds scored in any of these assays.
# TAG inh: triacylglycerol accumulation inhibition; H9c2 cells, Nile Red lipid (TAG) fluorescence; cells loaded with 200 µM oleic acid; 230,000 tested, 0.66% active; inhibition, % at 12.5 µM;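 active = pattern-corrected inhibition of lipid staining of at least 50% with the nuclear-stain viability signal not falling by more than 50%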;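 note: 0% = DMSO wells and 100% = triacsin C control wells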
# Tn6 DDE FP: DD(E)-Tn6 binding inhibition, primary FP screen | P02675 | Fibrin DD(E) TRITC-Tn6 fluorescence polarization displacement | inhibition, % at 8.3 µM | 370,000 tested, 0.21% active | AID 720509;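 active = inhibition above a per-campaign cutoff: mean of compounds within control limits plus 3 SD, cut at about 15% in these data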;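 note: 0% = median of all compound wells on the plate and 100% = blocking peptide control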
# H9c2 protect: myocardial damage modulation in H9c2 cells. protection from H2O2 cell death, % at 20 µM. H9c2 cardiomyocytes, H2O2 injury protection, ATPLite, 2 h. 360,000 tested, 0.63% active. AID 588492;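 active = compounds giving at least 50% protection of heart cells from peroxide-induced death in the single-dose screen, raw or plate-pattern-corrected value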;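 note: 0% = DMSO wells with peroxide and 100% = DMSO wells without peroxide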
# MT1-MMP act inh: blocks activation of human MT1-MMP. HT1080 RFP-PRO-GFP cells, GFP/RFP ratio fluorescence, overnight; percent of plate control window, DMSO zero. P50281. GFP/RFP ratio change, % at 20 µM. AID 651647. 360,000 tested, 0.061% active;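 active = GFP/RFP ratio change of at least 30% with cell ATP level not reduced by more than half and red fluorescence within 50% of control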
#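 Test system: HT1080 cells expressing an RFP-PRO-GFP fluorescent reporter construct / Compound dosing: single-point 20 µM compound, 1% DMSO / Schedule: cells overnight before dosing, compound overnight, 37 °C, 5% CO2 / Evaluation: GFP/RFP fluorescence ratio / Control set: DMSO and RFP-L50D-GFP cell wells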
# DDE Tn7 FP inh: disrupts Tn7 cyclic peptide binding to fibrin D-Dimer-E complex; inhibition, % at 8.3 µM; FP displacement of FITC-Tn7 peptide from fibrin DD(E); 0% = median of compound wells per plate; 370,000 tested, 0.13% active;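 active = inhibition above the mean of compounds falling within the control limits plus 3 SD of them, cut at about 14% in these data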;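 note: 0% = plate median of compound wells and 100% = 10 µM Aha-Tn7 peptide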
#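 Assay system: Human clot-derived fibrin DD(E) complex | Buffer or medium: Tris/NaCl/CaCl2 buffer, pH 7.8 | Repeats: One replicate per compound | Benchmarks: Aha-Tn7 high control | Measure: % inhibition scaled between sample-field median and high-control FP | Schedule: 10 min plus 3 h, room temperature | Signal: Fluorescence polarization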
# DAGLB inh: diacylglycerol lipase beta (human) inhibition; HEK293T DAGLB membrane lysate, EnzChek fluorogenic substrate; inhibition, % at 5.17 µM; 340,000 tested, 0.059% active; AID 504411; in the data active = inhibition above about 34%;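 note: 0% = enzyme with vehicle and 100% = wells lacking enzyme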
# H9c2 TAG conf: confirmation of triacylglycerol accumulation inhibitors; shares compounds with TAG inh; H9c2 lipid accumulation, Nile Red fluorescence; cells loaded with 200 µM oleic acid; inhibition, % at 12.5 µM; 990 tested, 71% active; AID 651629;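 active = mean inhibition across replicates of 40% or more; inactive = mean inhibition below 40%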;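 note: plate controls were DMSO only wells for no effect and Triacsin C treated wells for full effect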
# * = called active by the depositor; / = no result shown.
SMILES,TAG inh,Tn6 DDE FP,H9c2 protect,MT1-MMP act inh,DDE Tn7 FP inh,DAGLB inh,H9c2 TAG conf
O=C(O)c1ccccc1NS(=O)(=O)c1cccc(C(F)(F)F)c1,/,6,7,6,2,5,/
C[C@H]1[C@@H](OC(=O)NCc2ccco2)CC[C@@]23CCCN2C(=O)CCC[C@@H]13,/,-2,/,/,-2,/,/
COc1ccc(-n2c(SCC(=O)Nc3ccc4c(c3)OCO4)nc3sc4c(c3c2=O)CCCC4)cc1,/,-8,/,/,7,/,/
CCCCCCSc1cc(-c2nc3ccc(Cl)cn3c2NC2CCCCC2)ccc1OC,66*,-2,-11,-7,-3,0,44*
CN1CCN(c2ccc(Cl)cc2NC(=O)c2nn(-c3ccccc3)c(=O)c3ccccc23)CC1,52*,1,-24,-2,3,1,27
C[C@@H]1CN([C@H](C)CO)C(=O)c2cc(NC(=O)Nc3ccc(C(F)(F)F)cc3)ccc2O[C@H]1CN(C)C(=O)Nc1ccc(F)cc1,-5,-7,-2,13,2,-1,/
Cc1onc(-c2ccc(Cl)cc2Cl)c1-c1csc(N/N=C/c2ccccc2)n1,61*,-1,-13,-5,-2,-3,42*
COc1cc(/C=C(\C#N)C(=O)N2CCc3ccccc32)ccc1O,-11,-4,4,-40,0,1,/
CCN(C(=O)COC(=O)c1cc(-c2ccccc2)nc2c1c(C)nn2-c1ccc(C)cc1)C1CCS(=O)(=O)C1 (centres undefined),55*,-4,-2,2,7,-3,69*
COc1cc(CNC(=O)Nc2nc(C(N)Cc3ccc(Cl)cc3)cs2)cc(OC)c1OC (centres undefined),67*,-1,-4,0,-10,/,94*
CC(C)(C)OC(=O)N1CCC(CC2CC(c3ccc(Cl)cc3)=NO2)(C(=O)NCC2CCCCC2)CC1 (centres undefined),67*,3,-11,-18,-2,4,18
COC(=O)C1=C(C)N(Cc2ccccc2)C(=NCc2cc(OC)c(OC)c(OC)c2)N[C@H]1c1ccc(Br)cc1,62*,/,4,4,/,1,62*
CN=C1S/C(=C/c2cc(C)n(-c3cc(C)ccc3OC)c2C)C(=O)N1C,/,-1,/,/,5,/,/
O=[N+]([O-])c1cc(S(=O)(=O)Nc2cccc(Cl)c2)ccc1N/N=C/c1ccc(N2CCOCC2)cc1,80*,-6,-3,13,-7,-1,79*
Cc1nc(-c2ccc(F)cc2)c(CC(=O)Nc2ccc(C)c(S(=O)(=O)N3CCOCC3)c2)s1,-15,4,2,-6,-8,0,/
COC(=O)[C@]12C[C@H](CC(=O)NCC3CCCCC3)C(=O)N(Cc3ccco3)C1=C[C@H](C(C)(C)C)O[C@@H]2C,/,4,/,/,4,/,/
C#CCNC(=O)C[C@H]1C[C@@]2(C(=O)OC)C(=C[C@H](COCc3ccccc3)O[C@@H]2C)N(CCc2ccc(OC)c(OC)c2)C1=O,/,1,/,/,-4,/,/
CCOC(=O)c1nn(-c2cccc(Cl)c2)c2nc(Nc3ccccc3)cc(=O)n12,/,-2,3,2,2,0,/
OC[C@@H]1CC[C@@H]2O[C@H](CCc3ccc(-c4ccc(F)cc4)cc3)[C@H](n3cc(C4CC4)nn3)C[C@@H]2O1,/,8,/,/,0,/,/
CS(=O)(=O)c1ccc(OC[C@@H](O)CN2CCC(C(O)(c3ccccc3)c3ccccc3)CC2)cc1,/,1,/,/,6,/,/
CC(C)CNS(=O)(=O)/C=C/c1ccccc1CNC(=O)OC(C)(C)C,/,2,/,/,2,/,/
CCc1c(-c2ccc(F)cc2)ncn1CCc1ccccc1OC,/,-6,/,/,-2,/,/
C=CC[C@@H](CC(=O)N[C@H](CO)Cc1ccccc1)C(=O)N[C@H](COC(=O)[C@@H](CC=C)Cc1ccc(F)cc1)C(C)(C)C,95*,3,-3,-5,1,-2,38
COC(=O)C1CN(Cc2ccc(Cl)cc2)CCS(=O)(=O)N1Cc1cn(Cc2ccc(F)cc2)nn1 (centres undefined),/,3,/,/,0,/,/
CCCc1nc2oc3c(NCCN(C)C)ncnc3c2c2c1CCCC2,58*,1,-15,3,-3,1,24
